CXCR6 block – CXCR6 receptor inhibitors, primary screen, cell-based, beta-arrestin, luminescence, CHO-K1 PathHunter, 1536-well; inhibition, % at 20 µM; 360,000 tested, 0.36% active; in the data active = inhibition above about 34%, passing the limit was not always enough;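 note: antagonist mode with CXCL16 agonist at 10 nM final; 0% = 10 nM CXCL16 with DMSO and 100% = unstimulated wells without agonist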
CCR6 antagonist – CCR6 receptor antagonists, primary screen, cell-based, CHO-K1, luminescence, beta-arrestin, uHTS; CHO-K1 CCR6 PathHunter beta-arrestin, CCL20-stimulated; inhibition, % at 20 µM; 340,000 tested, 0.49% active; AID 493098, 2011;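 active = compounds whose inhibition of the agonist-driven luminescence signal at 20 µM reaches about 50%, limit read from the data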;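 note: cells stimulated with CCL20 at 14 nM final; plate controls were DMSO with CCL20 for no effect and DMSO without agonist for full effect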
m5-HT2A agonist – mouse Htr2a agonists via beta-arrestin recruitment, primary screen, cell-based, luminescence; 5-hydroxytryptamine receptor 2A (Mus musculus), P35363; CHO-K1 mHTR2A beta-arrestin complementation; percent of 30 µM serotonin response; activation, % at 7.6 µM; 360,000 tested, 0.66% active;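 active = activation above a run cutoff, the mean activation of all tested compounds plus 3 SD, cut at about 14% in these data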;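 note: 0% = plate median of compound wells and 100% = 30 µM serotonin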
APJ antag – antagonists of human apelin receptor APJ, primary screen, CHO-K1 cells, beta-arrestin complementation, luminescence | P35414 | inhibition, % at 20 µM | 330,000 tested, 0.32% active;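 active = inhibition above about 40% at 20 µM, limit read from the data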;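 note: cells challenged with 10 nM apelin-13 agonist together with compound; plate controls were apelin-13 plus DMSO wells for no effect and DMSO wells lacking apelin-13 for full effect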
EBI2 block – EBI2 receptor antagonists, beta-arrestin recruitment, primary screen, cell-based, luminescence, 7a,25-OHC stimulation, uHTS. 7a,25-OHC stimulated. AID 651636, 2012. inhibition, % at 5 µM. G-protein coupled receptor 183 (Homo sapiens), P32249. 360,000 tested, 0.81% active; in the data active = inhibition above about 38%;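 note: enzyme fragment complementation signal reports receptor beta-arrestin coupling in cells; 0% = agonist plus DMSO wells and 100% = wells without agonist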
Target sequence (P32249 whole entry, looked up, the tested form may be a part): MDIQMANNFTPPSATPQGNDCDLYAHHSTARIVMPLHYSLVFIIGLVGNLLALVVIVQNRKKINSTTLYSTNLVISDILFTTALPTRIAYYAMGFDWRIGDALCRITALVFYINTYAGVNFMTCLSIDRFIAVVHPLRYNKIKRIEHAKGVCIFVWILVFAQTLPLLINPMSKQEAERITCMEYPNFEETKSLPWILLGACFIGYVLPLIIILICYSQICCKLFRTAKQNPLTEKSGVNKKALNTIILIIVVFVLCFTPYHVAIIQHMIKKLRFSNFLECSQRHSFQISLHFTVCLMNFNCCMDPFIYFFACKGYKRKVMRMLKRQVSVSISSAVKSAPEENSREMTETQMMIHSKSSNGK
APJ ag – agonists of human apelin receptor APJ, primary screen, CHO-K1 cells, PathHunter beta-arrestin, luminescence. P35414. 0% DMSO wells, 100% apelin. activation, % at 20 µM. 330,000 tested, 0.11% active;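 active = activation more than six SD over the plate average, tested at 20 µM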;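 note: 0% = DMSO alone and 100% = apelin-13 at 10 nM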
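Assay system: CHO-K1 APJ beta-arrestin complementation cell line / Compound: single test compound dose, 20 µM final, 1% DMSO / Times: overnight seeding, 90 min compound at 25 °C, 1 h detection / Technique: beta-gal luminescence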
APJ antag conf – APJ antagonists blocking beta-arrestin recruitment, confirmation, cell-based, luminescence, single concentration, uHTS hits; shares compounds with APJ antag; 950 tested, 66% active; inhibition, % at 20 µM; antagonist mode; in the data active = inhibition above about 50%
CXCR6 antag conf – CXCR6 receptor antagonists, confirmation, cell-based, single concentration, beta-arrestin, luminescence; shares compounds with CXCR6 block; CHO-K1 CXCR6 PathHunter beta-arrestin; inhibition, % at 20 µM; 700 tested, 65% active; AID 602409, 2012;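 active = mean inhibition over four retests above 40%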;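 note: receptor stimulated with 10 nM CXCL16 agonist; beta-galactosidase fragment complementation upon beta-arrestin recruitment to receptor; plate controls were CXCL16 plus DMSO for no effect and DMSO without CXCL16 for full effect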
Numbers without * were called inactive. Only some compounds are listed: those with a hit (about 2.1% of all), similar ones and a draw of the others.

S=C(N/N=C/c1ccccc1)N1CCOCC1 was read as CXCR6 block 40.7*, CCR6 antagonist 68.4*, m5-HT2A agonist 8.0, APJ antag 48.1*, EBI2 block -14.2, APJ ag -8.5, APJ antag conf 72.3* and CXCR6 antag conf 75.3*.
O=C(N/N=C/c1cc(O)ccc1Br)c1cccnc1 was read as CXCR6 block -13.1, CCR6 antagonist 28.9, m5-HT2A agonist -12.2, APJ antag -18.3, EBI2 block 7.3 and APJ ag 2.2.
O=C(COC(=O)/C=C/c1cccc(Cl)c1)NC(=O)NCc1ccccc1 was read as CXCR6 block 10.0, CCR6 antagonist 11.8, m5-HT2A agonist 4.7, APJ antag 3.4, EBI2 block -2.6 and APJ ag -3.7.
`CCN(C[C@H]1N[C@@](C)(C(=O)OC)[C@H]2C(=O)N(C)C(=O)[C@@H]12)C(=O)Nc1ccc(F)cc1` gave CXCR6 block -1.6, CCR6 antagonist 6.2, m5-HT2A agonist -5.2, APJ antag 3.3, EBI2 block -7.2 and APJ ag -3.0.
For COc1ccc(NC(=O)/C(Cl)=C(/Cl)S(=O)Cc2ccccc2)cn1 (stereo unspecified) the results were CXCR6 block 80.8*, CCR6 antagonist 90.1*, m5-HT2A agonist -4.7, APJ antag 86.3*, EBI2 block 78.8*, APJ ag -9.7, APJ antag conf 100.1* and CXCR6 antag conf 88.3*.
`COc1cc(C2C(C#N)=C(N)Oc3n[nH]c(-c4cccnc4)c32)cc(Br)c1O` (stereo unspecified) gave CXCR6 block 46.4*, CCR6 antagonist 64.6*, m5-HT2A agonist -1.2, APJ antag 56.3*, EBI2 block 11.5, APJ ag -7.8, APJ antag conf 75.5* and CXCR6 antag conf 51.6*.
`CC(=O)Nc1cccc(C(=O)OCC(=O)c2ccc(S(=O)(=O)N3CCCCC3)cc2)c1` gave CXCR6 block 42.2*, CCR6 antagonist 54.2*, m5-HT2A agonist 6.5, APJ antag 49.2*, EBI2 block -8.0, APJ ag -17.7, APJ antag conf 71.3* and CXCR6 antag conf 13.8.
N#Cc1c(NC(=O)c2ccccc2Cl)n(Cc2ccccc2)c2nc3ccccc3nc12 was read as CXCR6 block -0.9, CCR6 antagonist 4.5, m5-HT2A agonist 8.3 and EBI2 block 10.5.
`Cc1onc(-c2ccccc2)c1C(=O)N1CCN(Cc2ccc3c(c2)OCO3)CC1` gave CXCR6 block 3.9, CCR6 antagonist -5.6, m5-HT2A agonist -3.0, APJ antag 8.6, EBI2 block -7.2 and APJ ag -0.2.
Screening COc1ccc(N2CCN(C(=O)COc3cccc4ccccc34)CC2)cc1 returned CXCR6 block -5.1, CCR6 antagonist 14.2, m5-HT2A agonist 4.2, APJ antag 1.7, EBI2 block 10.0 and APJ ag -2.9.
C/C(=N\NC(=O)C(C)Oc1ccc([N+](=O)[O-])cc1)c1ccccn1 (stereo unspecified) was read as CXCR6 block 74.5*, CCR6 antagonist 77.1*, m5-HT2A agonist -0.2, APJ antag 55.7*, EBI2 block 15.3, APJ ag -12.0, APJ antag conf 73.1* and CXCR6 antag conf 90.3*.
For NNc1nc(-c2ccccc2)cc(-c2ccccc2O)n1 the results were CXCR6 block 79.1*, CCR6 antagonist 84.7*, m5-HT2A agonist -16.5, APJ antag 56.9*, EBI2 block 42.0, APJ ag -14.4, APJ antag conf 143.0* and CXCR6 antag conf 84.5*.
Cc1cn([C@H]2C[C@H](O)[C@@H](CCC(=O)NCc3cccs3)O2)c(=O)[nH]c1=O was read as CXCR6 block -12.1, m5-HT2A agonist 2.1 and EBI2 block 1.7.
CC(C)[C@H](NC(=O)c1ccccc1)C(=O)OCC(=O)c1ccc(S(=O)(=O)N2CCCCC2)cc1 was read as CXCR6 block 43.6*, CCR6 antagonist 54.2*, m5-HT2A agonist 4.8, APJ antag 47.1*, EBI2 block 18.9, APJ ag -24.7, APJ antag conf 21.3 and CXCR6 antag conf 32.0.
CN(C)c1ccc(Sc2ccc3nc(N)nc(N)c3c2)cc1 was read as CXCR6 block -5.2, m5-HT2A agonist -10.2 and EBI2 block -23.0.
`COc1ccc(CC(=O)OCC(=O)c2ccc(S(=O)(=O)N3CCCCC3)cc2)cc1` gave CXCR6 block 48.3*, CCR6 antagonist 64.8*, m5-HT2A agonist 6.6, APJ antag 71.4*, EBI2 block 7.3, APJ ag -10.7, APJ antag conf 70.2* and CXCR6 antag conf 23.7.
COC(=O)c1cc(=O)n(Cc2ccc(F)cc2)c(=NCc2ccc(F)cc2)s1 was read as CXCR6 block -8.6, CCR6 antagonist 0.1, m5-HT2A agonist 0.5, APJ antag 8.4, EBI2 block 39.8 and APJ ag -2.0.
`CC(=O)NS(=O)(=O)c1ccc(Nc2ccc([N+](=O)[O-])c3nonc23)cc1` gave CXCR6 block 50.6*, CCR6 antagonist 55.0*, m5-HT2A agonist -2.0, APJ antag 44.9*, EBI2 block 13.5, APJ ag -8.1, APJ antag conf 101.2* and CXCR6 antag conf 47.2*.
Screening Cc1cc(C)c2c(=O)n(CC(=O)Nc3cccc(F)c3)sc2n1 returned CXCR6 block 9.6, CCR6 antagonist 29.7, m5-HT2A agonist 0.2, APJ antag -33.0, EBI2 block 10.7 and APJ ag -0.9.
CCOc1ccc(Nc2ccc([N+](=O)[O-])c3nonc23)cc1 was read as CXCR6 block 59.4*, CCR6 antagonist 55.8*, m5-HT2A agonist -8.8, APJ antag 51.7*, EBI2 block 15.2, APJ ag -10.4, APJ antag conf 89.0* and CXCR6 antag conf 42.9*.
Cc1cccc(NC(=S)NNc2ncc(C(F)(F)F)cc2Cl)c1 was read as CXCR6 block 52.3*, CCR6 antagonist 90.6*, m5-HT2A agonist -9.3, APJ antag 53.6*, EBI2 block 22.0, APJ ag -2.3, APJ antag conf 89.3* and CXCR6 antag conf 52.5*.
